The source of these data is ChEMBL document CHEMBL1255395, “Laninamivir prodrug CS-8958, a long-acting neuraminidase inhibitor, shows superior anti-influenza virus activity after a single administration” (Antimicrob Agents Chemother, 2010).

The subject of data set [1] is Influenza A virus. As to the kind of experiment: Antimicrobial activity against Influenza A virus (A/Puerto Rico/8/34(H1N1)) infected in BALB/c mouse assessed as increase in mouse survival at 1.1 mg/kg, po bid administered 11 hrs post infection for 5 days […] infection. Further details: dose 1.1 mg/kg. As to conditions: A/Puerto Rico/8/1934(H1N1). It is filed as functional, organism-based. In short, it runs like this:
(§1)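 Female BALB/c mice (5–6 weeks) infected intranasally with A/PR/8/34 at 100 PFU, n = 10 per group. Each mouse got one intranasal dose at 11 hpi plus oral doses twice daily from 11 hpi to 120 hpi. Drug went by one route and saline by the other, all in saline vehicle. Survival was followed daily to day 20 and analysed by Kaplan-Meier with a log-rank test against the saline group.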

Data set [2] relates to Influenza A virus. The data set can be described thus: Antimicrobial activity against Influenza A virus (A/Puerto Rico/8/34(H1N1)) infected in BALB/c mouse assessed as reduction in viral titer in lung at 10 mg/kg, po bid repeated regimen after 11 hrs post infection. It is filed as functional, organism-based. Also noted: dose 10 mg/kg. Conditions: A/Puerto Rico/8/1934(H1N1), TDE = time-dependent effect. The procedure, abridged: (§2)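 BALB/c mice infected intranasally with A/PR/8/34 at 30 PFU. Oral drug was given twice daily from 11 hpi with intranasal saline at 11 hpi, or a single intranasal dose at 11 hpi with oral saline on the same schedule. Lungs (n = 3) were harvested at 35, 59 and 83 hpi. Titers were measured by MDCK plaque assay, log10 PFU/lungs.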

For data set [3], the system named is Influenza A virus. The data set can be described thus: Antimicrobial activity against Influenza A virus (A/Puerto Rico/8/34(H1N1)) infected in BALB/c mouse assessed as reduction in viral titer in lung at 1 mg/kg, po bid repeated regimen after 11 hrs post infection. Conditions: A/Puerto Rico/8/1934(H1N1), TDE = time-dependent effect. Also noted: dose 1 mg/kg. It is filed as functional, organism-based. In short, it runs like this:
as §2

Data set [4] concerns Influenza B virus. As to the kind of experiment: Antimicrobial activity against Influenza B virus (B/Malaysia/2506/2004) infected po dosed Mustela putorius furo assessed as nasal viral titer treated bid after 4 hrs post infection measured after 1 day. The data set is classed as functional, organism-based. In short, it runs like this: (§3)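 Ferrets (600–800 g), seronegative by hemagglutination inhibition, anaesthetized with ketamine/xylazine and infected with B/Malaysia/2506/2004, 1,000 PFU/100 μl. From 4 hpi they received either a single intranasal dose (saline, 0.05 or 0.5 μmol/kg) or 25 mg/kg oral twice daily. Nasal wash titers measured by MDCK plaque assay on days 1, 2 and 3, log10 PFU/ml (n = 5). Undetectable samples entered at the lower limit of detection.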

In data set [5] the test system is Influenza B virus. The data set can be described thus: Antimicrobial activity against Influenza B virus (B/Malaysia/2506/2004) infected po dosed Mustela putorius furo assessed as nasal viral titer treated bid after 4 hrs post infection measured after 2 days. The data set is classed as functional, organism-based. In short, it runs like this: as §3
In data set [6] the test system is Influenza B virus. As to the kind of experiment: Antimicrobial activity against Influenza B virus (B/Malaysia/2506/2004) infected po dosed Mustela putorius furo assessed as nasal viral titer treated bid after 4 hrs post infection measured after 3 days. The data set is classed as functional, organism-based. In short, it runs like this: as §3
Data set [7] has as its system Influenza A virus. The data set can be described thus: Antimicrobial activity against oseltamivir-sensitive influenza A virus (A/Yokohama/67/2006 (H1N1)) clone 1 infected in BALB/c mouse assessed as reduction in viral titer in lung at 1.0 mg/kg, po administered qd post 13 hrs infection measured after 37 hrs post infection. Further details: dose 1 mg/kg. The data set is classed as functional, organism-based.

Data set [8] deals with Influenza A virus. As to the kind of experiment: Antimicrobial activity against oseltamivir-sensitive influenza A virus (A/Yokohama/67/2006 (H1N1)) clone 1 infected in BALB/c mouse assessed as reduction in viral titer in lung at 1.0 mg/kg, po administered QD post 13 hrs infection measured after 61 hrs post infection. Also noted: dose 1 mg/kg. It is filed as functional, organism-based.

Data set [9] concerns Influenza A virus. As to the kind of experiment: Antimicrobial activity against oseltamivir-sensitive influenza A virus (A/Yokohama/67/2006 (H1N1)) clone 1 infected in BALB/c mouse assessed as reduction in viral titer in lung at 1.0 mg/kg, po administered QD post 13 hrs infection measured after 85 hrs post infection. It is filed as functional, organism-based. Further details: dose 1 mg/kg.

Data set [10] deals with Influenza A virus. As to the kind of experiment: Antimicrobial activity against oseltamivir-sensitive influenza A virus (A/Yokohama/67/2006 (H1N1)) clone 1 infected in BALB/c mouse assessed as reduction in viral titer in lung at 10 mg/kg, po administered QD post 13 hrs infection measured after 37 hrs post infection. It is filed as functional, organism-based. Further details: dose 10 mg/kg.

Data set [11] has as its system Influenza A virus. The data set can be described thus: Antimicrobial activity against oseltamivir-sensitive influenza A virus (A/Yokohama/67/2006 (H1N1)) clone 1 infected in BALB/c mouse assessed as reduction in viral titer in lung at 10 mg/kg, po administered QD post 13 hrs infection measured after 61 hrs post infection. The data set is classed as functional, organism-based. Further details: dose 10 mg/kg.

The subject of data set [12] is Influenza A virus. As to the kind of experiment: Antimicrobial activity against oseltamivir-sensitive influenza A virus (A/Yokohama/67/2006 (H1N1)) clone 1 infected in BALB/c mouse assessed as reduction in viral titer in lung at 10 mg/kg, po administered QD post 13 hrs infection measured after 85 hrs post infection. It is filed as functional, organism-based. Also noted: dose 10 mg/kg.

For data set [13], the species on record is Rattus norvegicus. As to the kind of experiment: Half life in rat assessed as oseltamivir carboxylate. The data set is classed as ADME, organism-based. Conditions: in vivo.
Data set [14] concerns Influenza A virus. As to the kind of experiment: Antimicrobial activity against Influenza A virus (A/Puerto Rico/8/34(H1N1)) infected in BALB/c mouse assessed as increase in mouse survival at 110 mg/kg, po for 1 days before infection. The data set is classed as functional, organism-based. Further details: dose 110 mg/kg. Conditions: A/Puerto Rico/8/1934(H1N1). In short, it runs like this:
(§4)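 Mice received one oral dose (200 μl in saline) at 1 day or 12 h before intranasal infection with A/PR/8/34 at 100 PFU. Saline controls were dosed intranasally 7 days before infection. n = 8 per group. Survival was monitored to 20 dpi and compared with saline by log-rank test.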

Data set [15] deals with Influenza A virus. As to the kind of experiment: Antimicrobial activity against Influenza A virus (A/Puerto Rico/8/34(H1N1)) infected in BALB/c mouse assessed as increase in mouse survival at 110 mg/kg, po for 12 hrs before infection. As to conditions: A/Puerto Rico/8/1934(H1N1). Also noted: dose 110 mg/kg. It is filed as functional, organism-based. In short, it runs like this: as §4

Data set [16] relates to Influenza A virus. The data set can be described thus: Antimicrobial activity against Influenza A virus (A/Puerto Rico/8/34(H1N1)) infected in BALB/c mouse assessed as increase in mouse survival at 1.1 mg/kg, po bid administered 11 hrs post infection for 5 days […] infection measured on day 20. The data set is classed as functional, A/Puerto Rico/8/1934(H1N1). The procedure, abridged: as §1

Data set [17] deals with Influenza A virus. As to the kind of experiment: Antimicrobial activity against Influenza A virus (A/Puerto Rico/8/34(H1N1)) infected in BALB/c mouse assessed as increase in mouse survival at 1.1 mg/kg, po for 7 days post infection. As to conditions: A/Puerto Rico/8/1934(H1N1). Further details: dose 1.1 mg/kg. It is filed as functional, organism-based.
Data set [18] relates to Influenza A virus. As to the kind of experiment: Antimicrobial activity against Influenza A virus (A/Puerto Rico/8/34(H1N1)) infected in BALB/c mouse assessed as increase in mouse survival at 1.1 mg/kg, po for 4 days post infection. It is filed as functional, organism-based. Further details: dose 1.1 mg/kg. As to conditions: A/Puerto Rico/8/1934(H1N1).
In data set [19] the test system is Influenza A virus. The data set can be described thus: Antimicrobial activity against Influenza A virus (A/Puerto Rico/8/34(H1N1)) infected in BALB/c mouse assessed as increase in mouse survival at 1.1 mg/kg, po for 1 day post infection. It is filed as functional, organism-based. Further details: dose 1.1 mg/kg. As to conditions: A/Puerto Rico/8/1934(H1N1).
For data set [20], the system named is Influenza A virus. The data set can be described thus: Antimicrobial activity against Influenza A virus (A/Puerto Rico/8/34(H1N1)) infected in BALB/c mouse assessed as increase in mouse survival at 1.1 mg/kg, po for 12 hrs post infection. As to conditions: A/Puerto Rico/8/1934(H1N1). Also noted: dose 1.1 mg/kg. It is filed as functional, organism-based.
Data set [21] relates to Influenza A virus. As to the kind of experiment: Antimicrobial activity against Influenza A virus (A/Puerto Rico/8/34(H1N1)) infected in BALB/c mouse assessed as increase in mouse survival at 11 mg/kg, po for 7 days post infection. The data set is classed as functional, organism-based. Conditions: A/Puerto Rico/8/1934(H1N1). Further details: dose 11 mg/kg.
The subject of data set [22] is Influenza A virus. As to the kind of experiment: Antimicrobial activity against Influenza A virus (A/Puerto Rico/8/34(H1N1)) infected in BALB/c mouse assessed as increase in mouse survival at 11 mg/kg, po for 4 days post infection. Further details: dose 11 mg/kg. It is filed as functional, organism-based. Conditions: A/Puerto Rico/8/1934(H1N1).
In data set [23] the test system is Influenza A virus. As to the kind of experiment: Antimicrobial activity against Influenza A virus (A/Puerto Rico/8/34(H1N1)) infected in BALB/c mouse assessed as increase in mouse survival at 11 mg/kg, po for 1 day post infection. It is filed as functional, organism-based. As to conditions: A/Puerto Rico/8/1934(H1N1). Further details: dose 11 mg/kg.
The subject of data set [24] is Influenza A virus. As to the kind of experiment: Antimicrobial activity against Influenza A virus (A/Puerto Rico/8/34(H1N1)) infected in BALB/c mouse assessed as increase in mouse survival at 11 mg/kg, po for 12 hrs post infection. It is filed as functional, organism-based. Also noted: dose 11 mg/kg. Conditions: A/Puerto Rico/8/1934(H1N1).
Data set [25] is described as follows: Half life in mouse. The data set is classed as ADME, organism-based. Conditions: in vivo.

Structures are written as SMILES. The source made the active and inactive calls. The rule behind the calls is not given here.

Turning to `CCOC(=O)C1=C[C@@H](OC(CC)CC)[C@H](NC(C)=O)[C@@H](N)C1.O=P(O)(O)O` [OSELTAMIVIR PHOSPHATE], the result in [1], in data set [7], in data set [8], in [9], in [10] and in data set [11] was Active. Also, the outcome in [12], in [14] and in data set [15] was Active. Moreover, the Activity result is “tde” in data set [2]; “tde” in data set [3]; “Dose-dependent effect” in data set [4]; “Dose-dependent effect” in data set [5]; “Dose-dependent effect” in data set [6]; 50% in [16]. The t1/2 in [13] was 7 h. Moreover, the outcome in [17], in [18], in data set [19], in data set [20], in data set [21] and in data set [22] was inactive. In addition, the outcome in [23] and in [24] was inactive.

Compound `CO[C@@H]([C@@H]1OC(C(=O)O)=C[C@H](NC(=N)N)[C@H]1NC(C)=O)[C@H](O)CO` [LANINAMIVIR] had a half-life in data set [25] of 41.4 h.
